The values that follow come from article PMC4090259 (Stem cell research, 2014).

Read-outs that look alike come from different tables or passages of the source.

For series [1], the system named is Hep3B. Conditions: when P450 metabolism was absent; ref Lee et al. 2008; cited from earlier work.
In series [2] the test system is ReNcell VM cells. It counts as cell-based, human.
The subject of series [3] is ReNcell VM differentiated progeny (astrocytic phenotype). It counts as cell-based, human.
The subject of series [4] is ReNcell VM cells. The series is described as follows: Cytotoxicity in 2D ReNcell VM cultures, 96-well plate format. The series is classed as cell-based. Conditions: Homo sapiens. A digest of the protocol: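 Human neural stem cells seeded at 5,000 cells/well and left to attach for at least 5 h. Doses made by 4-fold serial dilution from the highest dose, each holding 0.5% DMSO vehicle. Viability read by MTT: 2.5 mg/ml MTT solution added, 3 h under culture conditions, supernatant removed, formazan dissolved in DMSO, absorbance at 590 nm with 690 nm reference.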

Series [5] deals with ReNcell CX neural progenitor cell line. Conditions: cited from earlier work.
Series [6] concerns various cancer cell lines. Conditions: literature values for various cancer cell lines; ref Chauffert & Dimanche-Boitrel 1998; Lee et al. 2008; Meli et al. 2012; cited from earlier work.

With `CC(=O)Nc1ccc(O)cc1` [Acetaminophen, acetaminophen], the toxicity entry in series [1] is recorded as “non-toxic”. The concentration for half-maximal inhibition (IC50) in series [2] (Homo sapiens, ReNcell VM) is 2400 µM; in series [4] it was 1760 µM. The “viability of the cells below the hepatotoxic range of concentrations” value in series [2] (hNSC line, concentrations below ~0.2 – 1 mM) is listed as “remains unaffected”; in series [3] (differentiated progeny, concentrations below ~0.2 – 1 mM) it was “remains unaffected”.

As to `C[C@@H]1C[C@H]2[C@@H]3CCC4=CC(=O)C=C[C@]4(C)[C@@]3(F)[C@@H](O)C[C@]2(C)[C@@]1(O)C(=O)CO` [Dexamethasone, dexamethasone], the effect on viability entry in series [5] (concentrations of up to 100 μM, ref Breier et al. 2008b) is reported as “negligible effect on viability”. Besides, the IC50 is 2000 µM in series [2] (Homo sapiens, ReNcell VM); 60 µM in series [3] (Homo sapiens, ReNcell VM); 215 µM in series [4].

As for `[Cl][Cd][Cl]` [CdCl, cadmium chloride hydrate], the IC50 in series [2] (Non-differentiated, 3D alginate microarray, 24 h exposure + 48 h in medium) turned out to be 7.36 µM.

For the compound `O=c1[nH]cc(F)c(=O)[nH]1` [5-Fluorouracil, 5-fluorouracil], the “effect on proliferation and viability” value in series [5] (non-differentiated, 2D well plate, after 24 h of incubation with the drug, ref Breier et al. 2008a) is on record as “inhibited proliferation without affecting viability”. The IC50 in series [6] was 1 to 85 µM.
